mHtt clearance: compounds clearing mutant huntingtin protein. HeLa Exon1htt(103Q)mCFP, aggregate imaging; zero = plate's median compound well. inhibition, % at 1.5 µM. 47,000 compounds, 0.42% hits;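 active = inhibition of aggregate fluorescence above about 70%, also judged a hit by eye on the cell image, limit read from the data, passing the limit was not always enough; inconclusive = no rule stated for this call; inactive = not judged a hit on image review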;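 note: cells exposed to compound for three days before fixation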
AP complement: alternative pathway complement inhibition, orthogonal assay; Human serum alternative complement pathway, LPS-coated ELISA, C3 deposition; tested in compound mixtures; inhibition, % at 5 µM; 62,000 compounds, 0.08% hits;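 active = inhibition above 30% in each of the two pooled mixtures holding the compound, so the lower value exceeds 30%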;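 note: 0% = serum in Mg-EGTA without compound and 100% = EDTA serum blank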
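Test system: human serum alternative complement pathway, C3 deposition on LPS-coated wells; also added: Plate-bound LPS; doses: 5 µM per compound in ten-compound mixtures; schedule: 1 h at 37 °C; detection: Anti-C3 ELISA, OD 450 nm; evaluation: percent inhibition of C3 deposition onto LPS; repeats: two pool placements per compound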
D1 mod: allosterically modulates the human D1 dopamine receptor. 58,000 compounds, 5.9% hits. B-score at 10 µM. P21728. HEK293 D1, CRE-luciferase, dopamine EC30 potentiation; actives deviate in either direction;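 active = luminescence count or its row- and column-corrected plate score outside the 99.7% band of the plate's sample wells, on either side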
M1 ag: M1 muscarinic receptor agonism; CHO-M1 cells, Fluo-4 calcium fluorescence, agonist mode; stronger effect = higher value; B-score at 10 µM; 64,000 compounds, 3% hits; AID 626;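 active = fluorescence rise, raw or as B-score row- and column-corrected plate score, outside the 99.7% band of its plate's samples, either direction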
M1 antag: antagonists of rat M1 muscarinic receptor; P08482; CHO-M1 cells, Fluo-4 calcium, ACh EC80 antagonist mode; stronger effect = lower value; 64,000 compounds, 3.4% hits; AID 628; B-score at 10 µM;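 active = calcium fluorescence response, raw or row-and-column corrected B-score, differing from the plate sample mean either way at a set confidence level, mostly lower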
Target sequence (P08482 whole entry, looked up): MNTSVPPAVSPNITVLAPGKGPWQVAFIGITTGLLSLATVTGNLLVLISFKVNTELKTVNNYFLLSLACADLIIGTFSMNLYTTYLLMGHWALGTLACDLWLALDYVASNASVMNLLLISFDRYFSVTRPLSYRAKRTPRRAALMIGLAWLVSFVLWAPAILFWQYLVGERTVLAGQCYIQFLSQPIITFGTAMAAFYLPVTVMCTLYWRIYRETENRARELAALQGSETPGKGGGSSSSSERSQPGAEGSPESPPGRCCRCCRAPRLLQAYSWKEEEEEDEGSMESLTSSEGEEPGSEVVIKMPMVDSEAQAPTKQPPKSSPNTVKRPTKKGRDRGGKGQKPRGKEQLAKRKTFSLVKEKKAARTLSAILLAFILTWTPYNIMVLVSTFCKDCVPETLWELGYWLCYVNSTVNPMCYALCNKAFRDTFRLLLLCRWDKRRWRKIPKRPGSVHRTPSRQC
M1 antag conf: M1 muscarinic receptor (rat) antagonism, confirmed. CHO-M1 cells, Fluo-4 calcium, ACh EC80 antagonism; stronger effect = lower value. calcium response (max-min fluorescence) at 10 µM. shares compounds with M1 antag. AID 677. 1,700 compounds, 43% hits;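 active = calcium response below the same-plate mean of wells given acetylcholine alone at its 80%-effect dose, minus 3 SD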;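 note: raw fluorescence intensity difference in arbitrary instrument units and not normalized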
mGluR4 antag: mGluR4 (human) activity, M1 antagonist secondary assay | CHO-mGluR4 calcium flux, Fluo-4 fluorescence, glutamate EC80; stronger effect = lower value | shares compounds with M1 antag | fluorescence response (max-min) at 10 µM | 1,700 compounds, 0.9% hits;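 active = fluorescence response below the plate's average for near-maximal glutamate wells, less 3 SD of those wells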;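 note: raw unnormalized fluorescence span taken in the window right after glutamate addition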
D1 PAM confirm: D1 receptor (human) allosteric modulation, confirmed; HEK293 D1 CRE-luciferase, dopamine EC30 potentiation; stronger effect = higher value; shares compounds with D1 mod; AID 642; 2,200 compounds, 88% hits; luminescence at 10 µM;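 active = luminescence in either of two replicates above the same-plate mean plus 3 SD of the low-dose dopamine control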
D1 ag no DA: activates D1 CRE-luciferase signal without dopamine present; luminescence at 10 µM; HEK293 D1 CRE-luciferase, luminescence, no dopamine; stronger effect = higher value; shares compounds with D1 mod; AID 646; 1,900 compounds, 0.8% hits; in the data active = luminescence above about 3900
Isoprot counter: isoproterenol response counter-screen activity for D1 modulators. shares compounds with D1 mod. HEK293 D1 CRE-luciferase, isoproterenol EC30 counter-screen. calls only at 10 µM. 2,200 compounds, 63% hits. AID 647;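 active = luminescence in either replicate above plate mean of wells with a partly effective reference agonist dose plus 3 SD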;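 note: isoproterenol raises cAMP through native beta-adrenoceptor Gs so signal bypasses D1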
Numbers without * were called inactive; i = inactive; ? = inconclusive; . = no result given; + = active, no number. Shown are actives, neighbours in structure and some others; about 9% of the full set was active somewhere.

SMILES	mHtt clearance	AP complement	D1 mod	M1 ag	M1 antag	M1 antag conf	mGluR4 antag	others
CCN1CCN(c2ncc(C(=O)Nc3ccccc3C(=O)OC)c3ccccc23)CC1	-28	19	-0.099	-1.8	-14*	166*	203
COC(=O)CC1Oc2ccccc2N(Cc2ccccc2)C1=O (centres undefined)	.	28	3.5	-0.054	-2.4*	669	243
CC1CCN(Cc2ccc(NC(=O)CC3Oc4ccccc4NC3=O)cc2)CC1 (centres undefined)	-12	9	2.8*	-0.7	-11*	24*	229	D1 PAM confirm=5132;D1 ag no DA=1676;Isoprot counter=i
CCn1cc2c(c1-c1cccc(C)c1)c(=O)n(C)c(=O)n2C	.	28	.	0.33	-0.32	.	.
CCC(=O)N1c2ccc(S(=O)(=O)CCC(=O)NC3CCCC3)cc2CC1C (centres undefined)	-28	3	0.13	-0.23	0.042	.	.
O=S(NCc1ccco1)C12CC3CC(CC(C3)C1)C2 (centres undefined)	31	-14	-0.54	-0.2	0.024	.	.
Cc1ccc(Cl)cc1N1CCN(C(c2ccc(C#N)cc2)c2nnnn2C2CCCC2)CC1 (centres undefined)	12	-6	-0.28	-1.2	-4.1*	643	243
CCOC(=O)c1ccc2c(c1)nc(C1CCN(S(=O)(=O)c3cccs3)CC1)n2CC	-31	-22	-0.2	1.8	-2.9*	474*	210
COc1cccc(CNC(=O)C(CCSC)NS(=O)(=O)c2ccc3c(c2)oc(=O)n3C)c1 (centres undefined)	8	11	-0.77	0.47	-0.78	.	.
Cn1c(CCN2CCCCC2)nc2cc(NC(=O)C3CCCCC3)ccc21	.	-6	-1.4	-0.23	-3.8*	408*	198
CCN1C(=O)N(CC)C2C1N(C(C)=O)C(=O)N2C(C)=O (centres undefined)	-12	5	-0.54	0.77	0.17	.	.
CCN(CC)CCOc1c(Br)ccc2c1sc1nc3n(c(=O)c12)CCC3	.	7	2.7*	-0.055	-11*	130*	229	D1 PAM confirm=8312*;D1 ag no DA=1568;Isoprot counter=i
CCN(CC)CC(=O)n1c2c(c3ccccc31)CCCC2	.	7	-0.33	0.8	0.00065	.	.
CN1CCN(Cc2c(C#N)c3ccccc3n2C)CC1	.	23	0.012	.	.	.	.
COn1c(SCC(=O)N(C)C)nc2ccccc2c1=O	.	10	0.63	-0.2	0.18	.	.
CCN(C(=O)Cc1c(C(=O)O)[nH]c2ccccc12)c1cc(OC)ccc1OC	12	1	-0.025	-0.64	-2.2*	448	207
N#Cc1c(N)nc(SCc2ccccn2)c(C#N)c1-c1cccs1	-42	22	.	-0.04	-0.042	.	.
O=C(O)Cn1cc(C(=O)c2cccs2)c2ccccc21	-34	-4	-0.29	0	1.2	.	.
Cc1ccccc1N1C(=O)c2ccccc2NC1c1ccncc1 (centres undefined)	-79	.	.	.	.	.	.
CC(C)(C)S(=O)(=O)c1c(C(=O)O)cccc1C(=O)O	.	-7	0.11	-0.63	0.049	.	.
COc1ccc(-c2cc(C(=O)N3CCN(Cc4ccccc4)CC3)no2)cc1OC	.	-3	0.55	-0.91	0.063	.	.
O=C(Cn1c(=O)n(Cc2ccc3c(c2)OCO3)c(=O)c2ccccc21)N1CCCc2ccccc21	-16	9	6*	0.97	0.97	.	.	D1 PAM confirm=10984*;D1 ag no DA=1796;Isoprot counter=+
CCOc1ccccc1C1NC(=O)NC(C)=C1C(=O)OC1CCCC1C (centres undefined)	.	6	-0.66	-0.063	-0.55	.	.
COCCCn1c(=S)[nH]c2ccc(N3CCOCC3)cc2c1=O	.	-2	0.17	-0.33	-11*	656	237
CN(C(=O)c1cc2n(n1)C(C(F)(F)F)CC(c1ccco1)N2)c1ccccc1 (centres undefined)	.	7	1.2	1.1	-2.9*	662	230
SMILES	mHtt clearance	AP complement	D1 mod	M1 ag	M1 antag	M1 antag conf	mGluR4 antag	others
CCN(CC)CCCNC(=O)c1c(O)c2c([nH]c1=O)CCCC2	.	-1	-0.81	-1	-0.61	.	.
CCSc1nc2cc(OC)c(OC)cc2c(=O)n1CC	.	13	11*	0.25	-3.1*	566	241	D1 PAM confirm=13604*;D1 ag no DA=1368;Isoprot counter=+
Cc1ccc2[nH]c3c(N4CCOCC4)ncnc3c2c1	.	6	-0.32	1.6	0.11	.	.
CCNc1nc(NCC)nc(OCCNS(=O)(=O)c2cc(C)ccc2C)n1	44	-4	-0.83	-1.4	-1.7	.	.
C=C(C)CSc1nc2c(cc1C#N)CCC2	.	22	5*	0.32	0.06	.	.	D1 PAM confirm=8952*;D1 ag no DA=1892;Isoprot counter=i
CCOC(=O)c1[nH]c(C)c(C(=O)NC2CCN(C(=O)OCC)CC2)c1C	2	2	2.1*	0.033	-0.19	.	.	D1 PAM confirm=5396;D1 ag no DA=1508;Isoprot counter=i
CCOC(=O)c1c(NC(=O)c2nc3n(n2)C(C(F)F)CC(C)N3)sc2c1CCCC2 (centres undefined)	.	3	2	0.43	-5.7*	647	238
Cc1nnc(SCC(=O)Nc2nccs2)s1	.	-3	0.58	-0.14	0.11	.	.
O=S(=O)(NCCc1ccccc1F)c1cccc(S(=O)(=O)N2CCOCC2)c1	1	7	-0.74	-1.2	-0.32	.	.
c1ccc2c(c1)oc1c(N3CCOCC3)ncnc12	.	3	3.6	-1.5	0.6	.	.
COC(=O)[C@H](C)NC(=O)NCc1ccco1	-8	-9	0.93	-0.23	-4.3*	680	260
Cc1cc(-c2nnc3sc(C4CCCCC4)nn23)n[nH]1	-2	14	7.8*	-0.075	-0.13*	518	214	D1 PAM confirm=14928*;Isoprot counter=+
Cc1ccc(-c2nnc(CSc3nc(C)nc4sc(C)c(C)c34)o2)cc1	.	9	-0.6	0.28	0.19	.	.
COc1ccc(-c2oc3ncn(CCN4CCOCC4)c(=N)c3c2-c2ccc(OC)cc2)cc1	30	4	1.7	-0.17	-11*	261*	264
CCOC(=O)c1oc2ccc(Br)cc2c1NC(=O)CN1CCN(C)CC1	22	4	5.7*	-0.52	-2.9*	450*	296	D1 PAM confirm=5896*;D1 ag no DA=1096;Isoprot counter=i
CCOc1ccc(CC(=O)C2C(=O)CCCC2=O)cc1OCC	-14	-1	4.3*	-0.41	0.32	.	.	D1 PAM confirm=10588*;D1 ag no DA=1684;Isoprot counter=+
COc1ccccc1CN(Cc1nc2ccccc2c(=O)[nH]1)C(=O)Nc1ccccc1	10	-2	-0.033	1.4	1.6	.	.
COc1ccc(C(C(=O)OCCN(C)C)c2ccccc2)cc1 (centres undefined)	32	8	0.0068	0.49	-5.8*	232*	259
Cc1sc2ncnc(SCc3ccco3)c2c1C	28	1	0.53	1.4	0.2	.	.
